Legend:
[1] = folding enthalpy; higher = less favourable; fluorescence melt of hairpins on a sequencing array, two-state fit; conditions: sodium 0.088 M
Summary of the method: (§1)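 Melting temperature and folding enthalpy were obtained by bootstrapped two-state fitting. Fits used Cy3 fluorescence of library hairpins with annealed Cy3 and quencher oligos on a sequenced MiSeq flow cell, imaged in 50 mM Na-HEPES pH 8.0, 25 mM NaCl in 2.5 °C steps up to 60 °C and normalised to pre-quench Cy3 and control constructs. Four replicates were combined by inverse-variance weighting, and fitted temperatures were raised by 9.35 °C to match UV melts.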

[2] = melting temperature; fluorescence melt of hairpins on a sequencing array, two-state fit, raised by 9.35 °C to match UV melts; conditions: sodium 0.088 M
Summary of the method: as §1

| Sequence | folding enthalpy [1] [kJ/mol] | Tm [2] [°C] |
| --- | --- | --- |
| GATACCGAAAGGTAAATC ((((((....)))..))) | -56.4 | 28.7 |
| GATACCGAAAGGTAATC ((((((....))).))) | -79 | 39 |
| GATACCGAAAGGTAGATC ((((((....)))..))) | -76.5 | 44.6 |
| GATACGGAAACGTATC ((((((....)))))) | -182 | 54 |
| GATACTGAAAAGTATC ((((((....)))))) | -171 | 48.5 |
| GATAGACGAAAGTCAATC (((.(((....))).))) | -94.3 | 41.2 |
| GATAGACGAAAGTCATC (((.(((....)))))) | -64.3 | 38.4 |
| GATAGAGGAAACTCTATC (((((((....))))))) | -176 | 50.2 |
| GATAGCACGAAAGTGATC (((..(((....)))))) | -41 | 28.4 |
| GATAGCCGAAAGGCGATC (((.(((....))).))) | -74.9 | 58.8 |
| GATAGCGAAAGCTAGATC ((((((....)))..))) | -64.3 | 45.2 |
| GATAGCGAAAGCTCATC ((((((....))).))) | -55.8 | 36.5 |
| GATAGCGAAAGCTGAATC ((((((....)))..))) | -45.8 | 27 |
| GATAGCGAAAGCTGTATC ((((((....)))..))) | -53.4 | 31.9 |
| GATAGCGAAAGCTTAATC ((((((....)))..))) | -45 | 25.3 |
| GATAGGCCGAAAGGCATC (((..(((....)))))) | -41.1 | 30.3 |
| GATAGTGGAAACACTATC (((((((....))))))) | -198 | 54.5 |
| GATAGTGGAAACATTATC ((((.((....)).)))) | -76.9 | 31 |
| GATATAGGAAACTATATC (((((((....))))))) | -140 | 45.5 |
| GATATAGGAAACTATGTC ((.((((....)))).)) | -91.3 | 33.5 |
| GATATCACGAAAGTGATC (((..(((....)))))) | -40.5 | 39.4 |
| GATATCCGAAAGGAAATC (((.(((....))).))) | -114 | 37.1 |
| GATATCCGAAAGGACATC (((.(((....))).))) | -92.1 | 38.9 |
| GATATCGAAAGATATC ((((((....)))))) | -172 | 53.6 |

| Sequence | folding enthalpy [1] [kJ/mol] | Tm [2] [°C] |
| --- | --- | --- |
| GATATCGGAAACGGTATC ((((.((....)).)))) | -125 | 44 |
| GATATGAAAATATC (((((....))))) | -65.9 | 35.7 |
| GATATTGGAAACAGTATC ((((.((....)).)))) | -51.2 | 34.3 |
| GATCAAAAAGTTGATC ((((((....)))))) | -58.9 | 33 |
| GATCAAAAATTGATC ((((((...)))))) | -124 | 37 |
| GATCAAAACATTGATC ((((((....)))))) | -133 | 42.3 |
| GATCAAAAGTTGATC ((((((...)))))) | -109 | 39.5 |
| GATCAAAAGTTTGATC ((((((....)))))) | -116 | 42.4 |
| GATCAAACATTGATC ((((((...)))))) | -131 | 41.2 |
| GATCAAAGATTGATC ((((((...)))))) | -115 | 36.1 |
| GATCAAAGATTTGATC ((((((....)))))) | -133 | 43.6 |
| GATCAAAGCGTTGATC ((((((....)))))) | -132 | 43.7 |
| GATCAAAGTATTGATC ((((((....)))))) | -125 | 42.6 |
| GATCAAAGTGTTGATC ((((((....)))))) | -124 | 42.4 |
| GATCAACAGATTGATC ((((((....)))))) | -126 | 40.4 |
| GATCAACATTTGATC ((((((...)))))) | -130 | 38.2 |
| GATCAACCACTTGATC ((((((....)))))) | -136 | 42.3 |
| GATCAACCCATTGATC ((((((....)))))) | -133 | 44.8 |
| GATCAACCCTTGATC ((((((...)))))) | -127 | 43.6 |
| GATCAACCGGTTGATC ((((((....)))))) | -224 | 55.9 |
| GATCAACCTGTTGATC ((((((....)))))) | -172 | 55.2 |
| GATCAACGATTGATC ((((((...)))))) | -82.7 | 36.3 |
| GATCAACGATTTGATC ((((((....)))))) | -104 | 39.3 |
| GATCAACGGGTTGATC ((((((....)))))) | -154 | 56.8 |

| Sequence | folding enthalpy [1] [kJ/mol] | Tm [2] [°C] |
| --- | --- | --- |
| GATCAACGGTTGATC ((((((...)))))) | -169 | 44.7 |
| GATCAACGTATTGATC ((((((....)))))) | -113 | 44.1 |
| GATCAACGTGTTGATC ((((((....)))))) | -252 | 57.4 |
| GATCAACTGATTGATC ((((((....)))))) | -135 | 42.7 |
| GATCAACTGGTTGATC ((((((....)))))) | -166 | 55.2 |
| GATCAACTTATTGATC ((((((....)))))) | -148 | 43 |
| GATCAAGACGTTGATC ((((((....)))))) | -142 | 48.2 |
| GATCAAGACTTGATC ((((((...)))))) | -136 | 43.4 |
| GATCAAGACTTTGATC ((((((....)))))) | -147 | 51.7 |
| GATCAAGAGATTGATC ((((((....)))))) | -123 | 41.8 |
| GATCAAGATATTGATC ((((((....)))))) | -145 | 48.5 |
| GATCAAGCAATTGATC ((((((....)))))) | -143 | 48.8 |
| GATCAAGCATTTGATC ((((((....)))))) | -137 | 51 |
| GATCAAGCCATTGATC ((((((....)))))) | -205 | 50.5 |
| GATCAAGCGTTTGATC ((((((....)))))) | -129 | 43.9 |
| GATCAAGCTTTGATC ((((((...)))))) | -124 | 43.4 |
| GATCAAGGAAACTCGATC ((((.((....)).)))) | -71.8 | 28.4 |
| GATCAAGGAAACTTGATC (((((((....))))))) | -195 | 54 |
| GATCAAGGAATTGATC ((((((....)))))) | -133 | 47.6 |
| GATCAAGGCTTTGATC ((((((....)))))) | -176 | 50.1 |
| GATCAAGGTGTTGATC ((((((....)))))) | -133 | 46.1 |
| GATCAAGTCATTGATC ((((((....)))))) | -175 | 52.3 |
